Published values from different studies.
Each line is one published result; the experiments were not run side by side.
Target: Interleukin-1 receptor-associated kinase 1 (IRAK1, Homo sapiens, UniProt P51617)

O=C(NCC1CCOCC1)c1n[nH]cc1NC(=O)c1c(F)cccc1F  remaining binding (binding, competition with immobilised ligand; 1 µM): 98%
Cc1nccc(COC(=O)N2C[C@@H]3[C@@H](CNC(=O)c4ccc5[nH]nnc5c4)[C@@H]3C2)n1  remaining binding (cell-free assay, competition with immobilised ligand; 1 µM): 81%
CN(C)c1nccc(-c2cnn3ncccc23)n1  remaining binding (binding; 1 µM): 71%
COc1cnc(Nc2cccc(S(N)(=O)=O)c2)nc1N1CCN(c2ccccc2)C(=O)C1  remaining binding (binding, competition with immobilised ligand; 1 µM): 55%
O=C(NCCCN1CCOCC1)c1ccc(Nc2nccc(-c3cc4ccccc4s3)n2)cc1  remaining binding (binding, competition with immobilised ligand; 1 µM): 3.3%
COc1cnc(Nc2cccc(S(N)(=O)=O)c2)nc1N1CCN(c2ccccc2)CC1  remaining binding (binding, competition with immobilised ligand; 1 µM): 68%
O=C(c1ccc(Nc2ncc(Cl)c(-c3cc4ccccc4s3)n2)cc1)N1CCC(N2CCCC2)CC1  remaining binding (binding, competition with immobilised ligand; 1 µM): 0%
c1cnn2ncc(-c3ccnc(N4CCC45COC5)n3)c2c1  remaining binding (binding; 1 µM): 76%
Nc1ncc2c(n1)-c1c([nH]c3ccc(C#CC4CC4)cc13)CCCC2  remaining binding (binding, competition with immobilised ligand; 1 µM): 96%
CN(C)c1nccc(-c2cnc3ncccn23)n1  remaining binding (binding; 1 µM): 65%
C[C@@H](c1ccc(-n2cnc3c(N)ncnc32)cc1)N1CCc2nn(C)c(Cc3ccccc3)c2C1=O  remaining binding (binding, competition with immobilised ligand; 0.1 µM): 69%
CCCOc1ccc([C@H]2[C@H](C(=O)O)[C@@H](c3ccc4c(c3)OCO4)CN2CC(=O)Nc2c(CC)cccc2CC)cc1  remaining binding (cell-free assay, competition with immobilised ligand; 1 µM): 67%
Cc1cnn2ncc(-c3ccnc(N(C)C)n3)c2c1  remaining binding (binding; 1 µM): 100%
Cc1c(NC(=O)c2cc(C(N)=O)nc3cc(F)ccc23)c(C(F)(F)F)nn1Cc1ccc(C(C)(C)C)cc1  remaining binding (cell-free assay, competition with immobilised ligand; 1 µM): 100%
N[C@@H]1CCN(c2nccc(-c3cnn4ncccc34)n2)C1  remaining binding (binding; 1 µM): 100%
C[C@H](c1cccc(C#N)c1)n1cc(Cl)cc(C(N)=O)c1=N  remaining binding (cell-free assay, competition with immobilised ligand; 1 µM): 71%
c1cncc(-c2cccc(Nc3nccc(NC4CCCCC4)n3)c2)c1  remaining binding (binding, competition with immobilised ligand; 10 µM): 9.9%
N#CC1(c2ccccn2)CCN(Cc2cc(C(=O)N3CCCC3)c(=O)n3ccccc23)CC1  remaining binding (cell-free assay, competition with immobilised ligand; 1 µM): 100%
C[C@@H]1CCN(c2nccc(-c3cnn4ncccc34)n2)C1  remaining binding (binding; 1 µM): 98%
Cc1cnc(Nc2ccc(C(=O)N3CCC(N4CCCC4)CC3)cc2)nc1-c1cc2ccccc2s1  remaining binding (binding, competition with immobilised ligand; 1 µM): 0%
CCC(=O)N[C@@H]1CC[C@H](C(=O)N(C)c2ccc(-c3nc4ccccc4o3)cc2)C1  remaining binding (cell-free assay, competition with immobilised ligand; 1 µM): 100%
